Screening results: PubChem, PCMD
Most compounds without a hit are left out; they make up all but 1.1% or so of the library.
Yeast eIF2B: eIF2B (yeast) activity modulation; S. cerevisiae eIF2B-epsilon R284H, GCN4-lacZ luminescence; AID 688; inhibition, % at 25 µM (by protocol); 0.91% of 27,000 active;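 active = mutant luminescence inhibited past about 50% while wild type luminescence and mutant growth stay under set limits, limit read from the data; inconclusive = mutant versus wild type luminescence inhibition gap past a set limit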
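Assay system: yeast eIF2B-epsilon R284H mutant carrying GCN4–beta-galactosidase fusion / Buffer or medium: YPD / Incubation: 16 h growth with compound at 30 °C, 90 min Beta-Glo step / Detection: Beta-Glo luminescence after Z-buffer lysis, growth by 595 nm absorbance / Read-out: % inhibition of reporter signal and growth versus controls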
Yeast growth tox: Inhibitors of S. cerevisiae growth, toxicity. S. cerevisiae wild-type growth, A595 turbidity, 16 h. 0.3% of 30,000 active. growth inhibition, % at 25 µM (by protocol). AID 685;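 active = mutant and wild-type yeast strains alike exhibit over 30% growth inhibition; inconclusive = a strain exceeds 50% while the second remains under 30%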
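Test system: Wild-type and eIF2Bepsilon-R284H mutant S. cerevisiae, screened separately | Dosing: Single 25 µM compound dose in 0.2% DMSO | Schedule: 16 h compound exposure during growth at 30 °C | Detection: A595 turbidity | Evaluation: Growth inhibition (%) versus cell controls and blanks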
Large screens that a line does not name were inactive.

CN1CCN(S(=O)(=O)c2ccc(NC(=O)Nc3cccc(Cl)c3)cc2)CC1	none (no result: Yeast eIF2B)
O=C1CC(N2CCN(Cc3ccc4c(c3)OCO4)CC2)C(=O)N1CCc1ccccc1 (stereo not drawn)	none
Cc1cc(C)c(S(=O)(=O)N2CCC(C(=O)NCc3ccc(Cl)cc3Cl)CC2)c(C)c1	Yeast growth tox 82.3 (no result: Yeast eIF2B)
COc1ccccc1-n1c(SCC(=O)Nc2cccc3ccccc23)nc(O)cc1=O	none (no result: Yeast eIF2B)
CC1CN(C(=O)C(c2ccccc2)c2ccccc2)CC(C)O1 (stereo not drawn)	none
CCOc1nc(Nc2ccc(OC)c(Cl)c2)nc(N2CCN(c3ccc(OC)cc3)CC2)n1	none (no result: Yeast eIF2B)
CCS(=O)(=O)N1CCC(C(=O)NCc2ccc(F)cc2Cl)CC1	none
CCOC(=O)C1=C(c2ccccc2)N(C)C(=O)NC1c1ccc(O)c(OC)c1 (stereo not drawn)	Yeast eIF2B 50.2
O=C1NC(NS(=O)(=O)c2ccc(Cl)cc2)(C(F)(F)F)C(=O)N1Cc1cccnc1 (stereo not drawn)	none
OC(Cn1cncn1)(c1ccccc1)c1ccccc1	Yeast growth tox 85.8 (no result: Yeast eIF2B)
CSCCC(NC(=O)COc1ccccc1)C(=O)N1CCN(c2ccccc2F)CC1 (stereo not drawn)	none
O=C1CC(N2CCN(c3ccc(F)cc3)CC2)C(=O)N1Cc1cccs1 (stereo not drawn)	none
COc1ccccc1NC(=O)CSc1nc(O)cc(=O)n1C	Yeast eIF2B 53.2
Cc1ccc(S(=O)(=O)Oc2ccc(C(c3c(C)[nH][nH]c3=O)c3c(C)[nH][nH]c3=O)cc2)cc1	none
Cc1nc(NC2=NCN(Cc3cccnc3)CN2)nc2c(C)cccc12	none
CC(C)=CC(=O)Nc1ccc2c(c1)OCO2	Yeast eIF2B 54.2
O=c1c(Cl)c(NCCCO)cnn1-c1nc2ccccc2[nH]1	Yeast eIF2B 55.8
CCOC(=O)N1CCN(C(=O)CC(C(=O)N2CCc3ccccc32)n2ccnc2)CC1 (stereo not drawn)	none
O=C(CSc1nnc(-c2ccco2)o1)N1c2ccccc2CCc2ccccc21	none
CCn1nnnc1SCC(=O)NC1CCCC1	none
COC(=O)CSc1nnc2n(-c3ccc(OC)cc3)c(=O)c3c4c(sc3n12)CCCCC4	Yeast eIF2B 73.8
O=c1ccnc(S/C=C/c2ccccc2)[nH]1	Yeast eIF2B 66.4
O=c1[nH]ncc(NCCCO)c1Cl	none
CCOc1ccc(N(Cc2cc3ccc(C)cc3[nH]c2=O)S(C)(=O)=O)cc1	none
Cn1c(SC2C(=O)CC(C)(C)CC2=O)nnc1-c1ccco1	Yeast eIF2B 60.3
COc1ccc(N/N=C(/N=Nc2nc(C)cc(=O)[nH]2)c2ccccc2)cc1	none
O=C(CSc1nnc(-c2ccco2)o1)NC(=O)Cc1ccccc1	none
CCN(CC)C(=O)c1cn(CC)c(=O)c2cc(OC)c(OC)cc12	none
Cc1ccc(N(Cc2ccccc2F)S(C)(=O)=O)cc1C	none (no result: Yeast eIF2B)
Cc1ccc(-c2nc(=S)c3c(n2CCN2CCOCC2)CC(C)(C)OC3)cc1	none (no result: Yeast eIF2B)
CCC(Sc1nc2sc(C(=O)OC)c(C)c2c(=O)n1N)C(=O)N(CC)CC (stereo not drawn)	none
O=C(O)c1ccc(CSc2n[nH]c(-c3ccco3)n2)cc1	Yeast eIF2B 66.7
Cn1c(=O)[nH]c(=O)c2c1nc(Br)n2Cc1ccccc1Cl	none
CC1(C)CC(=O)C(Sc2nnc(-c3ccc(NS(C)(=O)=O)cc3)n2Cc2ccco2)C(=O)C1	none
NC(=O)CSC1=Nc2ccccc2C2=NC(CC(=O)NCc3cccs3)C(=O)N12 (stereo not drawn)	Yeast eIF2B 52.0
COc1ccc(NC(=S)NNC(=O)OC(C)(C)C)cc1OC	none
CCOC(=O)c1c(NC(=O)CN(C)C)sc(C(=O)N(CC)CC)c1C	none
CCCn1c(N)c(C(=O)CSc2nc(C)cs2)c(=O)n(C)c1=O	none
O=C(CCSc1nnc(-c2ccco2)o1)Nc1ccc(Cl)cc1	Yeast eIF2B 57.5
Cc1ccc(-n2nc(C(=O)NCc3ccc(C)o3)c3c4ccccc4n(C)c3c2=O)cc1	none
O=C(CN(CC1CCCO1)C(=O)CCC(=O)Nc1ccccn1)NCc1ccccc1 (stereo not drawn)	none
CCOC(=O)CSc1nnc2n(C3CCCCC3)c(=O)c3c4c(sc3n12)CCCC4	none
COc1cc(CN2C(=O)C(NC(=O)c3ccco3)(C(F)(F)F)C3=C2CC(C)(C)CC3=O)cc(OC)c1 (stereo not drawn)	none
N#CC1=C(SCC(=O)c2ccc(Cl)cc2)NC2=C(C(=O)CCC2)C1c1ccco1 (stereo not drawn)	Yeast eIF2B 50.7
COc1ccc(C2=CSC3=NCCN23)cc1F	Yeast eIF2B 64.5
COc1ccc(C(=O)COC(=O)CN2C(=O)NC(C)(C)C2=O)cc1OC	Yeast eIF2B 60.0
CCCC(=O)Nc1sc(C(=O)OC)c(C)c1C(N)=O	Yeast eIF2B 58.1
COC(=O)c1c(C)n(-c2ccc(C)cc2)c2ccc(O)cc12	none (no result: Yeast eIF2B)
Cc1cc2c(cc1C)CSC(c1ccc3ccccc3c1O)SC2	none (no result: Yeast eIF2B)
O=C(Nc1nc2c(c(=O)[nH]1)CCCC2)C1CC1	none
CCOC(=O)c1c(N)nn(C(=O)C(C)C)c1-c1ccc(OC)cc1	none
CCOC(=O)c1c(N)nn(C(C)=O)c1-c1ccccc1	Yeast eIF2B 53.8
Cc1ccc(C(=O)C(NC(=O)c2ccco2)Nc2sc3c(c2C(N)=O)CCCC3)cc1 (stereo not drawn)	none
